IMP-1 inhibitor: blocks Pseudomonas aeruginosa IMP-1 metallo-beta-lactamase; inhibition, % at 5.6 µM; purified IMP-1, nitrocefin hydrolysis, epi-absorbance fluorescence; actives 0.45% (n = 290,000);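 active = inhibition above the mean plus 3 SD of all compounds in the same screening run, cut at about 4.5% in these data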;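 also: 0% = IMP-1 with DMSO and 100% = DMSO wells lacking enzyme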
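System: Purified recombinant IMP-1 metallo-beta-lactamase enzyme | Measured by: Fluorescence quenching readout, ex 480/em 530 nm | Replication: Singlicate | Incubation: 15 min preincubation plus 25 min reaction at 25 °C | Evaluation: Percent inhibition from optical density relative to buffer-blank wells | Benchmarks: DMSO with and without IMP-1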
Runt-SMMHC FRET: blocks binding of human RUNX1 Runt domain to CBFb-SMMHC; actives 0.74% (n = 220,000); Q01196+Q13951; inhibition, % at 20 µM; AID 1434; Cerulean-Runt/Venus-CBFb-SMMHC FRET ratio 530/480, 1 h;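 active = mean inhibition across duplicate retests at 20 µM reaching about 50%, limit read from the data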;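 also: 0% = DMSO wells and 100% = wells with excess untagged CBFb-SMMHC; inhibitors lower the FRET ratio by blocking Runt binding to CBFb-SMMHC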
Target sequence (Q01196 whole entry, looked up, the tested form may be a part): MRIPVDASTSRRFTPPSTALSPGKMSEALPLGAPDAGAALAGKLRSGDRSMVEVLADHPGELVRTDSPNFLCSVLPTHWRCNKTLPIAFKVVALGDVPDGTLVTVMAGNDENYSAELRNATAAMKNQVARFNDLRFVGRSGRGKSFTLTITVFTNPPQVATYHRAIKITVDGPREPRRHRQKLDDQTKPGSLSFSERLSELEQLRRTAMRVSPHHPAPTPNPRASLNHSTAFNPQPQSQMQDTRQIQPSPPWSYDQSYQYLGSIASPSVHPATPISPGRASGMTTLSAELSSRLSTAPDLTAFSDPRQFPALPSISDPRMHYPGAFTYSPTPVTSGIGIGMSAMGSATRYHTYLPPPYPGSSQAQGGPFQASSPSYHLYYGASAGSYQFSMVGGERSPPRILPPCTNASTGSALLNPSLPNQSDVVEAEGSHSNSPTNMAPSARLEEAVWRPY
Target sequence (Q13951 whole entry, looked up, the tested form may be a part): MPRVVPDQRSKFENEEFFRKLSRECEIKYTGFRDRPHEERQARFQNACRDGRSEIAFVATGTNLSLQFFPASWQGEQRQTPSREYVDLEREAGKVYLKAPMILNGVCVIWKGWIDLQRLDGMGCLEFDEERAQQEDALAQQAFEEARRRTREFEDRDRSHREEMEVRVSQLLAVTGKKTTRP
RanGTP-Imp inh: inhibitors of RanGTP-importin-beta interaction, primary screen, biochemical, FRET, CFP-Ran, YFP-importin-beta, homogeneous | cell-free CFP-Ran/YFP-importin-beta FRET ratio | inhibition, % (test concentration not listed) | actives 1.1% (n = 300,000) | AID 2216;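 active = more than half of the replicate wells show a fall in the fluorescence ratio signal beyond about 16%, limit read from the data, passing the limit was not always enough; inconclusive = exactly half of the replicate wells pass the set limit; inactive = fewer than half of replicates pass the limit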;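 also: 0% = DMSO wells and 100% = Ran loaded with GDP instead of GTP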
Runt-CBFb FRET: inhibitors of human RUNX1 Runt domain binding to CBFb; Cerulean-Runt/Venus-CBFb FRET ratio 530/480, 1 h; AID 1496; Q01196+Q13951; inhibition, % at 20 µM; actives 0.46% (n = 220,000);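 active = inhibition over about 50% at 20 µM in the single-dose screen, limit read from the data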;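 also: 0% = DMSO wells and 100% = excess unlabeled CBFb competitor control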
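test system = Cerulean-Runt domain fusion protein, energy donor | probe or stimulus = Venus-CBFb binding partner, 100 nM | incubation = two 1 h room-temperature incubations shielded from light | detection = fluorescence energy transfer, 422 nm excitation, 530/480 nm emission | measure = loss of energy transfer signal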
VIM-2 inhibitor: blocks Pseudomonas aeruginosa VIM-2 metallo-beta-lactamase; purified VIM-2, nitrocefin hydrolysis, epi-absorbance fluorescence; inhibition, % at 5.6 µM; actives 0.89% (n = 290,000); AID 1527;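 active = inhibition above the mean of all tested compounds plus 3 SD, cutoff set per screening run, cut at about 7.5% in these data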;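 also: red hydrolysis product quenches plate fluorescence so inhibitors raise well fluorescence; 0% = enzyme with DMSO and 100% = DMSO without enzyme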
* marks the source's active call; other numbers are inactive results; u = inconclusive; x = not tested or not shown. Rows were chosen to be rich in hits. Some 2.6% of all compounds tested hit in one or more screens of this group.

SMILES	IMP-1 inhibitor	Runt-SMMHC FRET	RanGTP-Imp inh	Runt-CBFb FRET	VIM-2 inhibitor
Cc1cc(C)n(CCC(=O)Nc2ccc3c(c2)OCCO3)n1	1	x	3	x	4
O=C(CCn1c(=O)c2cccn2c2cccnc21)NCc1cccc(Cl)c1	22*	x	-2	x	-6
O=C(Nc1ccc(Cc2nc3ccccc3s2)cc1)c1ccncc1	-3	x	-3	x	0
O=C(CSc1nc2ccccc2c(=O)n1CC1CCCO1)NCCc1ccccc1 (stereo not drawn)	-2	x	5	x	0
Cc1sc2cc3c(c(C(=O)c4ccccc4)[n+]2c1C)-c1cccc2cccc-3c12	-1	4	0	-2	6
Nc1nc(SCC(=O)N2N=C(c3ccc(Cl)cc3)CC2c2ccco2)n[nH]1 (stereo not drawn)	-1	-3	2	5	11*
CC(=O)Oc1cc2oc(=O)c3c(c2cc1Cl)CCC3	-5	178*	11	81*	9.7*
COc1ccc(CNC(=O)c2cc3c(=O)n4ccccc4nc3n(Cc3ccco3)c2=N)cc1	-7	x	x	x	1
CCOC(=O)C1CCN(C(=O)CN2C(=O)CSc3ccc(S(=O)(=O)N4CCOCC4)cc32)CC1	-3	x	1	x	-1
O=[N+]([O-])c1ccc(O)c(N=Cc2sc3ccccc3c2O)c1	-3	48	38*	16	-2
Cc1ccc2nc(N3CCN(C(=O)CCC(=O)O)CC3)nc(-c3ccccc3)c2c1	-3	x	30*	x	1
Cc1c(OC(C)C(=O)NCC(O)c2ccccc2)ccc2c3c(c(=O)oc12)CCCC3 (stereo not drawn)	2	x	4	x	11*
Cc1cccc(-n2c(CNC(=O)c3cccc([N+](=O)[O-])c3C)n[nH]c2=S)c1	-3	6	3	2	8.8*
Cc1nn(C)c(C)c1CN(C(=O)C1CCC(=O)N(C2CCCCCC2)C1)C(C)C (stereo not drawn)	-1	x	-1	x	1
CCOc1ccc(-c2cccc(NC(=O)c3cccs3)c2)nn1	x	x	1	x	x
COc1ccc(-n2c(C)cc(/C=C3\SC(=S)N(Cc4ccco4)C3=O)c2C)cc1	-2	-64	7	-11	-3
COC(=O)c1ccc(=O)c2nc3/c(=C/O)c(O)cc(=O)c3[nH]c12	3	52	x	15	18*
Cc1c(C)c2ccc(OCC(=O)NC3CCN(Cc4ccccc4)CC3)cc2oc1=O	-3	x	1	x	12*
CCCCN(CC)CCNC(=O)C1CCN(S(=O)(=O)c2cccc3nsnc23)CC1	-3	x	5	x	-1
CN1CC=C2C(C#N)=C(N)C(C#N)(C#N)[C@H](c3cccs3)[C@H]2C1	0	75*	55*	37	-3
O=C(NNc1nc(N2CCOCC2)nc(N2CCOCC2)n1)Nc1ccc(Cl)cc1	-2	1	-1	-1	-4
COc1ccc2nc(Nc3nc(CSc4nnnn4-c4ccccc4)cc(=O)[nH]3)nc(C)c2c1	4.9*	-1	-2	0	1
CSc1nc(NS(=O)(=O)c2ccc(F)cc2F)nn1C	-3	x	-2	x	-2
Cc1nc(-c2ccccc2)cs1	-2	1	0	-1	-3
COc1cc(C2c3sc(=O)[nH]c3SC3C4CCC(C4)C23)ccc1O (stereo not drawn)	3	13	-3	5	8.8*
SMILES	IMP-1 inhibitor	Runt-SMMHC FRET	RanGTP-Imp inh	Runt-CBFb FRET	VIM-2 inhibitor
Oc1c(C=Nc2cccc3cccnc23)sc2ccccc12	-2	18	39*	35	9.7*
Cc1ccc(/C=N/n2c(-c3ccccc3)n[nH]c2=S)cc1	-6	x	-1	x	-3
COc1cccc(C(=O)N2CCN(Cc3ccccc3Br)CC2)c1	7.4*	x	2	x	1
COc1ccc2cc3cc(C(=O)NCCCN4CCC(C)CC4)oc3nc2c1	0	x	0	x	9.9*
COC(=O)c1nn(-c2ccc(OC)cc2)ccc1=O	-3	x	1	x	-1
CC(=O)Nc1c(S(=O)(=O)c2ccccc2)c2nc3ccccc3nc2n1Cc1ccccc1	-2	73*	23*	20	-6
Cc1ccc(CCCNC(=O)C2CCC(=O)N(Cc3cccc(F)c3)C2)cc1 (stereo not drawn)	-1	x	3	x	-1
Cn1c(C(=O)N2CCCCCC2)cc2c(=O)n(C)c3ccccc3c21	-2	-2	-5	1	8.2*
CSCC[C@H](NC(=O)N1CCn2c1nc1ccccc12)C(=O)NCc1ccc(F)cc1	51*	x	2	x	-2
Cc1cccc2nc(CSc3nc4ccccc4[nH]3)cn12	-2	0	4	71*	0
COc1ccc2nc(-c3ccco3)c(-c3ccco3)nc2c1	3	-22	54*	6	1
CC1CCCCN1S(=O)(=O)c1ccc(S(=O)(=O)N2CCN(C)CC2)cc1 (stereo not drawn)	0	x	-3	x	-1

Screening data (PubChem BioAssay)
